According to ChEMBL document CHEMBL1138354, “2-(2'-((dimethylamino)methyl)-4'-(fluoroalkoxy)-phenylthio)benzenamine derivatives as serotonin transporter imaging agents” (J Med Chem, 2007):

How the values were obtained:
[1] = biological target: Sodium-dependent dopamine transporter (Homo sapiens, UniProt Q01959); assay: Displacement of [125I]N-(3'-iodopropen-2'yl)-2-beta-carbomethoxy-3-beta-(4-chlorophenyl)tropane from DAT expressed in LLCPK1 cells; format: cell-based, LLC-PK1
Procedure, shortened: (§1)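 Membrane homogenates from LLC-PK1 cells, each line overexpressing one transporter. Membranes (30–80 μg protein) in 50 mM Tris-HCl pH 7.4, 120 mM NaCl, 5 mM KCl, 0.1% BSA. Radioligands: 0.09 nM for SERT, 0.06 nM for DAT, 0.06 nM for NET. Competitor at 8–10 concentrations, 10⁻¹⁰ to 10⁻⁵ M. Incubated 1 hr at room temperature. Filtered on PEI-presoaked glass fiber and gamma counted. Ki from nonlinear regression, n = 3.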

Nucleic Acid [2] = assay: Ratio of drug level in hypothalamus to cerebellum in rat after 30 mins; format: ADME, tissue-based; conditions: in vivo, 0.5 h
Procedure, shortened: (§2)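 Rats, 3 per group, given ¹⁸F tracer (10–100 μCi, 0.2 ml sterile water with 1 mg/mL BSA) into the femoral vein under isoflurane. Brain regions, including hypothalamus, striatum and cerebellum, dissected, weighed and counted. % dose/g calculated against a 1% diluted aliquot of the dose. Region/cerebellum ratio is region %dose/g divided by cerebellum %dose/g. SD of the ratio propagated from both means and SDs.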

[3] = biological target: Sodium-dependent serotonin transporter (Homo sapiens, UniProt P31645); assay: Displacement of [125I]5-iodo-2-[[2,2-[(dimethylamino)methyl]phenyl]thio]benzyl alcohol from SERT expressed in LLCPK1 cells; format: cell-based, LLC-PK1; procedure, shortened: as §1
Sequence of Sodium-dependent serotonin transporter (P31645 whole entry): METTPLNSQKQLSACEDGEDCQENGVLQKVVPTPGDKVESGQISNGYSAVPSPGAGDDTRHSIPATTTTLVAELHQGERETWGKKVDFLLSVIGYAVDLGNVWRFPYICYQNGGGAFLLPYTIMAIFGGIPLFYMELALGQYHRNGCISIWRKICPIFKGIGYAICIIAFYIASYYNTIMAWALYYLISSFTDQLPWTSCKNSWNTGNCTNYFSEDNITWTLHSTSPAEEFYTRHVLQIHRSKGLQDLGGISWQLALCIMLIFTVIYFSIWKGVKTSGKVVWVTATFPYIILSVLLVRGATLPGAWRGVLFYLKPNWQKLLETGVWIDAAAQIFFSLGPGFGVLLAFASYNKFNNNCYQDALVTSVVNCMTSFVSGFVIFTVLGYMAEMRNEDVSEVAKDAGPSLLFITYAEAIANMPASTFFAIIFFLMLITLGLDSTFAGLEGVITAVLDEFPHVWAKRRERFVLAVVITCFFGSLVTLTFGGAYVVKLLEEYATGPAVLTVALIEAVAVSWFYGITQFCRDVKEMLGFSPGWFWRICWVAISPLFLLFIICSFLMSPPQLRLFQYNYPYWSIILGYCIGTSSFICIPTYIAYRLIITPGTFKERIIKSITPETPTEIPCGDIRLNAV

Brain [4] = assay: Biodistribution in iv dosed rat brain after 30 mins; format: ADME, organism-based; conditions: in vivo, 0.5 h
Procedure, shortened: (§3)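 [18F]-labeled tracer was given to rats under isoflurane anesthesia: 0.2 ml sterile water with 1 mg/mL BSA and 10–100 μCi, into the femoral vein. Three rats per group. Animals were killed by cervical dislocation under anesthesia at the stated time. Organs were removed, weighed and counted. Uptake was calculated as percent dose against a 1% aliquot of the injected dose counted alongside.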

Brain [5] = assay: Biodistribution in iv dosed rat brain after 120 mins; format: ADME, organism-based; conditions: in vivo, 2 h; procedure, shortened: as §3
Nucleic Acid [6] = assay: Ratio of drug level in hypothalamus to cerebellum in rat after 120 mins; format: ADME, tissue-based; conditions: in vivo, 2 h; procedure, shortened: as §2
[7] = biological target: Sodium-dependent noradrenaline transporter (Homo sapiens, UniProt P23975); assay: Displacement of [125I]iodonisoxetine from NET expressed in LLCPK1 cells; format: cell-based, LLC-PK1; procedure, shortened: as §1
Sequence of Sodium-dependent noradrenaline transporter (P23975 whole entry): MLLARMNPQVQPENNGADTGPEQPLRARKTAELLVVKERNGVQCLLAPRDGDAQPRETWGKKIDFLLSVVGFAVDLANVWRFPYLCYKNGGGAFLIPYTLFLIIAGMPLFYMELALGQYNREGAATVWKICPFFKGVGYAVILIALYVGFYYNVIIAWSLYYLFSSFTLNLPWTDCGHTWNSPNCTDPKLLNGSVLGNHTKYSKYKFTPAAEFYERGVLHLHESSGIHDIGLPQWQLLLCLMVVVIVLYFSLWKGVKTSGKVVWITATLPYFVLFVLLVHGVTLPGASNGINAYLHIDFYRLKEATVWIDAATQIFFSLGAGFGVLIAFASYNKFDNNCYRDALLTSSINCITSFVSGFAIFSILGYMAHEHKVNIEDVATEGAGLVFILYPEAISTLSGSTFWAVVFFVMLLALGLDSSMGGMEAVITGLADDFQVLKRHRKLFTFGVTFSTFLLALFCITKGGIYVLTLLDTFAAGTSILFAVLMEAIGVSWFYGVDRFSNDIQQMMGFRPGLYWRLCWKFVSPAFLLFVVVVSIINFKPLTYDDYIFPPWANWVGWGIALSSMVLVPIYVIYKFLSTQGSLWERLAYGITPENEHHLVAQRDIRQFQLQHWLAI

[8] = Partition coefficient, log P at pH 7.4; format: physicochemical; conditions: octanol/water

Sequence of Sodium-dependent dopamine transporter (Q01959 whole entry): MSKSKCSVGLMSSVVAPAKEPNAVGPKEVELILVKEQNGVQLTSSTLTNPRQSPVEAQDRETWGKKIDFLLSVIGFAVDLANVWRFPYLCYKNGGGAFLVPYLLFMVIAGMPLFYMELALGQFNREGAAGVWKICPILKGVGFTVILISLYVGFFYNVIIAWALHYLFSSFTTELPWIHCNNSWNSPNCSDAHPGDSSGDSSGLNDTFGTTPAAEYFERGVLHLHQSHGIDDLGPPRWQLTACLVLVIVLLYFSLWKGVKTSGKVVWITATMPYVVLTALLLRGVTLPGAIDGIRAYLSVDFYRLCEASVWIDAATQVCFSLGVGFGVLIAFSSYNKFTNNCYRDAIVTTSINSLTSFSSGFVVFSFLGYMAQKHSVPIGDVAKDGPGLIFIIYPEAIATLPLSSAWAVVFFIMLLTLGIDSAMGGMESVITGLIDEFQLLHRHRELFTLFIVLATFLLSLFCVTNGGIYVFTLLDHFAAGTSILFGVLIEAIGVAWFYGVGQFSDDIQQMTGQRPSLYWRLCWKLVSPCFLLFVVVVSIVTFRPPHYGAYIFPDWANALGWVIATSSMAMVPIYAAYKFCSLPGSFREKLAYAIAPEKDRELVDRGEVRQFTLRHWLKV

| Structure (SMILES) | Ki [1] | Ratio (Nucleic Acid [2]) | Ki [3] | Drug uptake (Brain [4]) | Drug uptake (Brain [5]) | Ratio (Nucleic Acid [6]) | Ki [7] | logD [8] |
| --- | --- | --- | --- | --- | --- | --- | --- | --- |
| CN(C)Cc1cc(OCC[18F])ccc1Sc1ccc(Cl)cc1N |  |  |  |  |  |  |  | 2.71 |
| CN(C)Cc1cc(OCCF)ccc1Sc1ccc(Cl)cc1N | 847 nM | 2.36 | 0.03 nM | 1.72 %ID | 1.46 %ID | 3.77 | 97 nM |  |
| CN(C)Cc1cc(OCCCF)ccc1Sc1ccc(F)cc1N | > 1000 nM | 2.66 | 0.95 nM | 1.43 %ID | 1.32 %ID | 4.36 | 95 nM |  |
| CN(C)Cc1cc(OCCCF)ccc1Sc1ccc(Br)cc1N | > 1000 nM | 1.93 | 0.15 nM | 1.12 %ID | 1.15 %ID | 4.17 | > 1000 nM |  |
| CN(C)Cc1cc(OCC[18F])ccc1Sc1ccc(F)cc1N |  |  |  |  |  |  |  | 2.47 |
| CN(C)Cc1cc(OCCCO)ccc1Sc1ccccc1N | 443 nM |  | 1.3 nM |  |  |  | 7 nM |  |
| CN(C)Cc1cc(OCCO)ccc1Sc1ccccc1N | 351 nM |  | 1.1 nM |  |  |  | 11 nM |  |

Further lines, results first:

| Ki [1] | Ratio (Nucleic Acid [2]) | Ki [3] | Drug uptake (Brain [4]) | Drug uptake (Brain [5]) | Ratio (Nucleic Acid [6]) | Ki [7] | logD [8] | Structure (SMILES) |
| --- | --- | --- | --- | --- | --- | --- | --- | --- |
| 340 nM | 3.79 | 0.25 nM | 1.85 %ID | 0.63 %ID | 7.83 | 7.5 nM |  | CN(C)Cc1cc(OCCF)ccc1Sc1ccccc1N |
| > 1000 nM | 2.78 | 0.1 nM | 2.23 %ID | 2.57 %ID | 4.34 | 37 nM |  | CN(C)Cc1cc(OCCF)ccc1Sc1ccc(F)cc1N |
| > 1000 nM | 2.04 | 0.05 nM | 1.88 %ID | 2.16 %ID | 3.7 | 114 nM |  | CN(C)Cc1cc(OCCF)ccc1Sc1ccc(Br)cc1N |
|  |  |  |  |  |  |  | 3.3 | CN(C)Cc1cc(OCCC[18F])ccc1Sc1ccc(Br)cc1N |
| 659 nM |  | 17 nM |  |  |  | 33 nM |  | CN(C)Cc1cc(O)ccc1Sc1ccccc1N |
| > 1000 nM |  | 1.2 nM |  |  |  | 56 nM |  | CN(C)Cc1cc(OCCO)ccc1Sc1ccc(F)cc1N |
| 576 nM |  | 5 nM |  |  |  | 14 nM |  | COc1ccc(Sc2ccccc2N)c(CN(C)C)c1 |
| 299 nM | 3.5 | 1.4 nM | 1.23 %ID | 0.59 %ID | 7.67 | 12 nM |  | CN(C)Cc1cc(OCCCF)ccc1Sc1ccccc1N |
|  |  |  |  |  |  |  | 2.65 | CN(C)Cc1cc(OCCC[18F])ccc1Sc1ccc(F)cc1N |
| > 1000 nM |  | 0.21 nM |  |  |  | 279 nM |  | CN(C)Cc1cc(OCCCO)ccc1Sc1ccc(Br)cc1N |
|  |  |  |  |  |  |  | 2.54 | CN(C)Cc1cc(OCCC[18F])ccc1Sc1ccccc1N |
